A selection: hits, their analogues and other compounds. The true share with any hit is near 3.9%.
GAA850 FXN act = frataxin GAA850 promoter activation. activation, % at 6 µM. HEK293 lucGAA850 FXN promoter luciferase reporter, 24 h; percent of 10 µM SAHA response. 360,000 compounds, 0.56% hits. AID 540364;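 active = activation above the average of all compounds screened plus 3 SD, cutoff fixed separately per campaign, cut at about 7.5% in these data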;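 also: 0% = DMSO wells and 100% = 10 µM SAHA wells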
AHR act = activates the human aryl hydrocarbon receptor; AHR-responsive luciferase reporter cells, luminescence; 320,000 compounds, 2.5% hits; P35869; activation, % at 5 µM; in the data active = activation above about 47%;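 also: 0% = vehicle wells and 100% = reference agonist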
SR-BI uptake up = SR-BI HDL lipid transfer activation; CHO ldlA[mSR-BI] cells, DiI-HDL uptake fluorescence, 3 h; 100 = double the neutral-control signal; activation, % at 12.5 µM; 320,000 compounds, 0.096% hits; AID 504775;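 active = mean replicate activation of at least 60% and every replicate at or above 60%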;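 also: 0% = median plate neutral-control signal and 100% = twice that signal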
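system = CHO ldlA[mSR-BI] cells, LDL receptor-null, SR-BI overexpressing | medium = Ham's F12 with 0.5% BSA, HEPES 25 mM, pH 7.4 | probe or stimulus = DiI-HDL 10 µg/mL | compound dosing = single-point compound dose | incubation = compound exposure 3 h, 37 °C | technique = DiI fluorescence, bottom read | read-out = cell-associated DiI fluorescence as measure of HDL uptake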
SR-BI HDL uptake = blocks mouse SR-BI lipid uptake from DiI-HDL. Q61009. ldlA[mSR-BI] CHO cells, DiI-HDL uptake fluorescence, 3 h. inhibition, % at 12.5 µM. 320,000 compounds, 0.96% hits. AID 488896;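 active = mean replicate inhibition of at least 70% and a set share of replicates each scoring 70 or more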;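 also: 0% = median of neutral control wells and 100% = median of positive control wells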
ABCB6 inh MLPCN = human ABCB6 transporter inhibition; Q9NP58; K562-ABCB6 porphyrin accumulation, flow cytometry, 1 h; stronger effect = lower value; fluorescence ratio to DMSO, % at 10 µM; 360,000 compounds, 0.19% hits;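 active = fluorescence ratio to DMSO below 75%, the collection mean minus 3 SD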;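 also: signal is porphyrin accumulated inside mitochondria; 100% equals median channel fluorescence of DMSO control wells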
HIF act = HIF pathway transcriptional activation; U2OS HRE-luciferase reporter, luminescence; normalized: DMSO 0%, desferrioxamine 100%; activation, % at 7.5 µM (by protocol); 300,000 compounds, 0.32% hits;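 active = mean activation of at least 10% of the iron chelator positive control signal, with at least half of replicates also reaching 10%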
AHR act confirm = human AHR activation, confirmation; shares compounds with AHR act; human cells, AHR-responsive luciferase reporter, luminescence; activation, % at 9 µM; 2,300 compounds, 87% hits; in the data active = activation above about 49%;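 also: HepG2 hepatoma cells carrying a DRE-driven firefly luciferase reporter; 0% = vehicle wells and 100% = reference agonist wells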
PXR act counter = counter-screen for AHR activators: human PXR activators; shares compounds with AHR act; cell-based PXR reporter, luciferase luminescence; activation, % at 11.6 µM; 2,300 compounds, 88% hits; AID 434939; in the data active = activation above about 11%;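 also: human hepatoma DPX-2 cells expressing full-length human PXR; 0% = DMSO and 100% = reference agonist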
Target sequence (O75469 whole entry, looked up): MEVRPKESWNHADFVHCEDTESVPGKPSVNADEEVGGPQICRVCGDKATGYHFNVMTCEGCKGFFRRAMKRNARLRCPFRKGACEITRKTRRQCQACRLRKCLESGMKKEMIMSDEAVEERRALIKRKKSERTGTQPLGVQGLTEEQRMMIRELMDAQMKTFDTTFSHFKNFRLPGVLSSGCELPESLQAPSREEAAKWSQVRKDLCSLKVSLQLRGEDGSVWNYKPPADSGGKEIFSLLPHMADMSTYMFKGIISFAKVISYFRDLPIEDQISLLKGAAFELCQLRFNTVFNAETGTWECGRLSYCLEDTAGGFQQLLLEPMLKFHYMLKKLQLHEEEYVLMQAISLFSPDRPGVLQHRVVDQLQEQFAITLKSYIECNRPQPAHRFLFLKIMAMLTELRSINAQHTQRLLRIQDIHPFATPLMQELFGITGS
Active calls of the source: *; · = no result shown.

SMILES | GAA850 FXN act | AHR act | SR-BI uptake up | SR-BI HDL uptake | ABCB6 inh MLPCN | HIF act | AHR act confirm | PXR act counter
O=C(Nc1ccccc1C(=O)N/N=C/c1ccncc1)c1ccccc1 | 6 | 101* | 15 | -15 | 104 | 2 | 41 | 37*
Fc1ccc2nc(Nc3nc4cc5c(cc4s3)OCCO5)sc2c1 | 4 | 103* | 1 | -1 | 90 | 3 | 52* | -6
CCOc1ccc(NC(=S)NC(=O)c2ccco2)cc1 | 3 | 15 | -23 | 23 | 100 | -24 | · | ·
C#CCn1c(O)c(N=NC(=O)CNC(=O)c2cccnc2)c2ccccc21 | 2 | 92* | 31 | -31 | 103 | 0 | 106* | 25*
O=S(=O)(Cc1ccccc1)N1CCCc2ccccc21 | 2 | 125* | -8 | 8 | 107 | 0 | 114* | 80*
COc1ccc(NC(=O)c2ccco2)cc1NC(=O)c1ccco1 | -1 | 15 | 5 | -5 | 103 | 0 | · | ·
Cc1ccc(OCCCC(=O)N2CCOCC2)cc1 | 2 | 9 | 8 | -8 | 89 | 1 | · | ·
Cc1cccc(C)c1OCCN1CCCC1 | 0 | 95* | 3 | -3 | 93 | -1 | 3 | 11*
CCc1nnc(NC(=O)c2sc3nc4c(cc3c2N)CCCCC4)s1 | 5 | 124* | 17 | -17 | 103 | 3 | 29 | 36*
COc1cc(C(=O)N2CCN(CCCc3ccccc3)CC2)cc(OC)c1OC | 1 | 3 | 13 | -13 | 94 | 1 | · | ·
O=C(Nc1nc2ccc(Cl)cc2s1)c1ccc(Br)o1 | 0 | 20 | -54 | 54 | 102 | 2 | · | ·
CN(C)S(=O)(=O)c1ccc2nc(NC(=O)c3cccs3)sc2c1 | 3 | 6 | -12 | 12 | 93 | 1 | · | ·
CN(CCc1ccccn1)C(=O)CCc1nnc(CCCc2ccccc2)o1 | 4 | 9 | -4 | 4 | 88 | 3 | · | ·
NS(=O)(=O)c1ccc(N/N=C/c2ccc(C(=O)O)cc2)c([N+](=O)[O-])c1 | 0 | 3 | 7 | -7 | 100 | 0 | · | ·
CC(C)(C)c1nc2ccccc2c2nnc(SCC(=O)Nc3nccs3)n12 | -1 | 2 | -40 | 40 | 87 | 2 | · | ·
Cc1cc(OCCn2ccnc2)cc(C)c1Cl | 1 | 80* | 16 | -16 | 102 | -2 | 55* | 16*
C=CCNc1nc(C)c(C(C)=O)cc1C#N | 2 | 4 | 5 | -5 | 100 | -1 | · | ·
C=CCCC(=O)Nc1nc(C)c(-c2csc(Nc3cccc(OC)c3)n2)s1 | 0 | 301* | -87 | 87* | 104 | 0 | 100* | 14*
Cc1ccc(NC(=O)c2noc3c2CCc2ccccc2-3)cc1 | -1 | 102* | -1 | 1 | 99 | 5 | 133* | 20*
O=C(/C=C/c1ccco1)N(Cc1ccc(F)cc1)C1CCS(=O)(=O)C1 (centres undefined) | 1 | -1 | 7 | -7 | 99 | 0 | · | ·
COc1ccc(-c2cc(C(F)(F)F)nc(N3CCOCC3)n2)cc1 | 3 | 31 | -40 | 40 | 96 | 0 | · | ·
N#CC(C#N)=C1C=CC=CN1/C(=C\c1ccco1)C(=O)c1ccc(Br)cc1 | -16 | 189* | -58 | 58 | 92 | · | 180* | 61*
c1ccc(-c2nc3c(ccc4ccccc43)[nH]2)nc1 | 1 | 95* | -21 | 21 | 122 | 2 | 138* | 11*
O=C(Nc1ccc(F)cc1)c1oc2ccccc2c1NC(=O)C1CCCC1 | 0 | 91* | -50 | 50 | 97 | 0 | 136* | 36*
O=c1c(-c2ccc(Cl)cc2)cnc2n1CCS2 | 1 | 116* | 10 | -10 | 103 | 2 | 131* | 53*
SMILES | GAA850 FXN act | AHR act | SR-BI uptake up | SR-BI HDL uptake | ABCB6 inh MLPCN | HIF act | AHR act confirm | PXR act counter
Cc1nn(-c2ccccc2)c2[nH]c(=O)c(CNc3ccc(N4CCOCC4)cc3)cc12 | 0 | 4 | 13 | -13 | 99 | -12 | · | ·
Fc1ccc(NC(=S)Nc2cccnc2)cc1Cl | -1 | 19 | -21 | 21 | 93 | 0 | · | ·
CC(=O)Nc1c(C(=O)c2ccc(F)cc2)oc2ccccc12 | 0 | 155* | 11 | -11 | 93 | 0 | 126* | 39*
O=C(Nc1ccc(Cl)c(Cl)c1)Nc1ccc([N+](=O)[O-])cn1 | -1 | 91* | 10 | -10 | 96 | 3 | 86* | 8
O=C(Cc1ccc2c(c1)OCCO2)Nc1ccc(Cl)c(S(=O)(=O)N2CCOCC2)c1 | -1 | 1 | 10 | -10 | 94 | · | · | ·
N#CC(C#N)=C1C=CC=CN1/C(=C\c1ccco1)C(=O)c1ccccc1 | -13 | 19 | -54 | 54 | 108 | · | · | ·
O=C(c1ccc(Cl)cc1)C1CCCN(Cc2cccn2-c2cccnc2)C1 (centres undefined) | 0 | 20 | -6 | 6 | 93 | 0 | · | ·
O=C(Nc1ccc(C(=O)N2CCCC2)cc1)Nc1ccc(Cl)cc1Cl | 2 | 14 | -1 | 1 | 87 | 0 | · | ·
CC(=O)Oc1cccc(/C=N\NC(=O)C(=O)N/N=C/c2cccc(OC(C)=O)c2)c1 | -2 | 0 | -4 | 4 | 100 | · | · | ·
Cc1nc2c(C(=O)NCCC(C)C)c[nH]n2c(=O)c1Cl | 2 | 1 | 14 | -14 | 101 | 0 | · | ·
O=C(NCCc1ccccn1)c1c(-c2ccsc2)sc2ccccc12 | 1 | 128* | -25 | 25 | 92 | · | 92* | 161*
Cn1c(O)c(N=NC(=O)CNC(=O)c2ccco2)c2ccccc21 | 2 | 7 | 9 | -9 | 102 | 0 | · | ·
Cc1ccc(OCCNC(=O)c2ccc3c(c2)OCO3)cc1 | 4 | 34 | 4 | -4 | 92 | 1 | · | ·
Clc1ccc(-c2cc3ccccc3[nH]2)cc1 | 6 | 91* | -44 | 44 | 97 | 5 | 43 | 8
O=C(Nc1ccc(F)c(Cl)c1)c1cncs1 | 4 | 101* | 19 | -19 | 94 | 1 | 95* | 26*
Cn1nc(C(=O)Nc2ccccc2N2CCCC2)c2ccccc2c1=O | 0 | 114* | · | 47 | 93 | 0 | 82* | 74*
Cc1ccccc1/C=c1\s/c(=C\C(=O)C(C)(C)C)[nH]c1=O | -3 | 119* | -6 | 6 | 91 | 2 | 76* | 105*
O=C(Nc1ccc(Cl)cc1)c1cccc(S(=O)(=O)Nc2ccccn2)c1 | -2 | 91* | -24 | 24 | 103 | 0 | 77* | 34*
CCOc1ccc(C(=O)OCCN(C)C)cc1 | 1 | 0 | 14 | -14 | 98 | 0 | · | ·
